GPR7 antagonist – GPR7 receptor antagonists, primary screen, cell-based, fluorescence, single concentration; GPR7-expressing cells, fluorescence antagonist assay; inhibition, % at 4.4 µM; hit rate 1.1% among 290,000; Neuropeptides B/W receptor type 1 (Homo sapiens), P48145; in the data active means inhibition above about 16%, passing the limit was not always enough;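 further: cells stimulated with the agonist NPW; 0% = agonist with vehicle and 100% = vehicle without agonist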
Target sequence (P48145 whole entry, looked up): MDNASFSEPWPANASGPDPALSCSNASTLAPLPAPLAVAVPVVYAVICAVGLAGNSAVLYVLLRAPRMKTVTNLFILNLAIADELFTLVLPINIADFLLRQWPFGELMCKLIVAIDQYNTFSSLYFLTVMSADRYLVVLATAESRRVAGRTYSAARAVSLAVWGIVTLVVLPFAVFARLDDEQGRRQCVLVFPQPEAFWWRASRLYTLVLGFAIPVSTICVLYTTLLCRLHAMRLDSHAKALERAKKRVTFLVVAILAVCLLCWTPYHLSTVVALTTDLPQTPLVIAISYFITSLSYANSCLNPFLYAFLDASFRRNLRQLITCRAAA
CHO parental Ca – ATP-evoked calcium signal inhibitors, parental CHO, primary screen, counter-screen for OX1R antagonist project, cell-based, fluorescence, Fluo-8 calcium dye; parental CHO-K1, ATP-induced calcium, Fluo-8 fluorescence; inhibition, % at 5.6 µM; hit rate 0.63% among 330,000; AID 463079, 2010;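 active means inhibition above that plate's mean sample inhibition plus 3 SD, cut at about 26% in these data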;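 further: 0% = ATP-challenged DMSO wells and 100% = DMSO wells without ATP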
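Test system: parental CHO cells; detection: calcium-sensitive Fluo-8 fluorescence; evaluation: percent inhibition of calcium signal; also added: ATP as calcium-mobilizing challenge; repeats: one well per compound; control set: ATP-challenged DMSO wells low, unchallenged DMSO wells high; compound: single nominal dose of 5.6 µM per compound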
OX1R antag-1 – antagonists of human orexin 1 receptor (OX1R); OX1R-expressing cells, FRET antagonist read-out; hit rate 1.8% among 330,000; inhibition, % at 6.6 µM; AID 485270, 2010; Orexin/Hypocretin receptor type 1 (Homo sapiens), O43613; in the data active means inhibition mostly above about 38%, no sharp cut-off; inactive means mostly below about 40%;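 further: 0% = agonist challenge alone and 100% = reference antagonist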
OX1R antag-2 – OX1R (HCRTR1) antagonists, primary screen, fluorescence, CHO/OX1R cells, Fluo-8 calcium, orexin A; Fluo-8 calcium fluorescence; inhibition, % at 5 µM; hit rate 0.43% among 330,000; AID 434989, 2010;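 active means inhibition above its plate's threshold, mean inhibition of all tested compounds on the plate plus 3 SD, cut at about 37% in these data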;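 further: 0% = orexin A challenge wells and 100% = SB-334867-A antagonist wells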
GalR3 antag – GalR3 antagonists in HEK293 cells, primary screen, cell-based, fluorescence readout; Galanin receptor type 3 (Homo sapiens), O60755; HEK293 GalR3-CNG cAMP membrane potential fluorescence; galR3 body fused to GalR1 C-terminus; inhibition, % at 3 µM; hit rate 0.44% among 360,000; AID 651719, 2012;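 active means inhibition above the screen-wide average plus 3 SD, cut at about 13% in these data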;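 further: forskolin and galanin both at EC90 stimulate the cells; cAMP rise reported by CNG channel membrane potential dye signal; 0% = forskolin plus galanin with DMSO and 100% = forskolin alone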
Target sequence (O60755 1-299 limits assumed): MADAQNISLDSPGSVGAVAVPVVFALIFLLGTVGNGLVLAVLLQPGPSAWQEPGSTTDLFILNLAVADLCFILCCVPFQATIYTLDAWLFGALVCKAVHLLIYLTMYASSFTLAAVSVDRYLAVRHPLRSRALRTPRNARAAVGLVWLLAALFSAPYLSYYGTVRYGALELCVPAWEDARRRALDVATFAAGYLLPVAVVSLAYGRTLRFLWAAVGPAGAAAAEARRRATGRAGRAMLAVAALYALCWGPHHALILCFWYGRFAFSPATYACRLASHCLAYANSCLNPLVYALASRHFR
* hit, by the source's call; x = not tested or not shown. Rows were chosen to be rich in hits. Some 3.1% of all compounds tested hit in one or more screens of this group.

SMILES	GPR7 antagonist	CHO parental Ca	OX1R antag-1	OX1R antag-2	GalR3 antag
CC1CN(C)C(C)C/C1=N\Oc1ccc([N+](=O)[O-])cc1 (stereo not given)	1.6	-0.9	11.2	-31.5	-4.8
CN(CC(=O)Nc1ccc(F)c(F)c1)S(=O)(=O)c1cccs1	-10.5	3.4	3.6	-20.8	-0.2
O=C(NCc1ccco1)C1CCN(C(=O)c2cc3sccc3n2Cc2ccc(Cl)cc2)CC1	10.7	36.9*	13.7	68.7*	-6.5
CCn1c(=O)c2c(nc(SCC(=O)N3CCCC(C)C3)n2C)n(C)c1=O (stereo not given)	-10.4	-14.6	3.1	-19.4	-7.2
COC(=O)C1=C(C)N(Cc2ccccc2C(F)(F)F)C(=NCc2cc(OC)c(OC)c(OC)c2)NC1c1ccc(Cl)cc1 (stereo not given)	x	x	x	x	-3.1
COC(=O)c1cc(S(=O)(=O)Nc2cc(OC)cc(OC)c2)c[nH]1	9.6	0.5	-4.5	-6.7	1.0
O=C(c1ccc(S(=O)(=O)c2cccc(Cl)c2)c([N+](=O)[O-])c1)N1CCN(c2ccccn2)CC1	11.6	33.5*	43.4	3.8	0.2
CCCN1C(=O)/C(=C\C=C2/C=CN(CC)c3ccccc32)SC1=S	21.2*	-5.4	25.9	1.1	-12.2
O=C1/C(=C/c2cccc([N+](=O)[O-])c2)Oc2cc(O)ccc21	5.1	1.1	28.6*	14.4	-9.2
CCOC(=O)c1c(-c2ccccc2)csc1NC(=O)CSc1nc(C)cc(C)n1	7.7	36.5*	36.0	-4.3	-7.1
Cc1nn2c(CN(C(=O)COc3ccccc3)c3ccccc3)nnc2c2ccccc12	-11.9	-10.1	61.6*	-0.2	-7.5
Cc1cccc(N(CC(O)CON=C2c3ccccc3-c3ccccc32)S(C)(=O)=O)c1 (stereo not given)	-0.8	-8.7	63.1*	11.5	-11.7
COc1ccc2nc(NC(=O)c3ccc4ncsc4c3)sc2c1	-13.0	-15.9	57.0*	-30.9	x
COCCn1c(-c2ccc(Cl)cc2)cnc1SCC(=O)NCc1cccs1	19.9*	-13.3	13.2	-19.9	-2.4
Cc1ccc(NC(=O)CCn2c(=S)oc3ccccc32)cc1	-14.4	-9.6	8.8	-12.2	-4.5
O=C(CN1C2CCCC1CC(NC(=O)C1CCCCC1)C2)Nc1ccccc1C(F)(F)F (stereo not given)	-2.7	-5.8	42.0*	1.5	-6.3
COc1ccc(CCNC(=O)CCNS(=O)(=O)c2cccc3nonc23)cc1OC	8.0	-9.3	39.5	-13.8	-3.4
O=C(O)c1ccc(NCc2cccnc2)c([N+](=O)[O-])c1	-12.0	2.5	54.5*	-3.5	-1.2
Cc1nn(Cc2ccc(Cl)c(Cl)c2)c(C)c1NC(=O)c1cc(CC(C)C)on1	0.6	32.9*	17.1	-26.8	1.9
COC(=O)C(C)Sc1nc2c(c(=O)[nH]c(=O)n2C)n1CCCc1ccccc1 (stereo not given)	-16.0	-18.2	14.3	-31.9	52.7*
Cc1ccc(C(O)c2ncc(-c3ccccc3C)[nH]2)cc1F (stereo not given)	x	x	x	x	-6.4
COC(=O)c1ccc(OC)c(CN2CCCN(Cc3ccc(F)cc3)S2(=O)=O)c1	7.4	3.4	21.1	-8.5	-14.2
O=C(Nc1ccccc1F)c1ccc2snnc2c1	-6.7	-9.1	71.2*	-18.5	-1.3
CC(C)(C)OC(=O)NCCCCCNC(=O)c1[nH]cnc1C(=O)N[C@@H](Cc1ccccc1)C(=O)OCc1ccccc1	-23.3	47.3*	8.0	73.3*	-5.5
CCCCn1c(=NC(=O)c2ccco2)c(C(=O)OCC)cc2c(=O)n3ccccc3nc21	-2.9	-19.7	75.9*	-13.3	-5.3
SMILES	GPR7 antagonist	CHO parental Ca	OX1R antag-1	OX1R antag-2	GalR3 antag
O=C(c1ccc(-c2nc3ccccc3s2)s1)N1CCOCC1	2.5	-9.1	30.3	-19.1	2.1
Cc1ccc(NC2=C(Cl)C(=O)c3ccccc3C2=O)cc1	-0.2	31.3	29.0	28.1	1.8
COc1ccc(S(=O)(=O)N2CCCCCC2)cc1C(=O)N(C)CCOc1ccccc1	x	-23.3	26.0	-30.1	-4.2
Cc1[nH]c2ccc(C(=O)N3CCN(c4ccc(F)cc4)CC3)cc2c1C	7.7	-29.0	-3.1	-31.8	0.3
Cc1ccc(CN2C(=O)N/C(=C\c3ccc(N4CCOCC4)cc3)C2=O)cc1	0.3	-15.3	14.7	-18.8	-11.4
COc1ccc(-c2nc(CSCC(=O)NCc3ccc4c(c3)OCO4)c(C)o2)cc1OC	3.2	-14.0	34.7	-17.2	x
CC1Cc2ccccc2N1C(=O)COC(=O)c1ccco1 (stereo not given)	x	x	x	x	-3.4
O=C1c2cccc(OCC(=O)N3CCCc4ccccc43)c2CCN1Cc1ccccc1	22.1*	-5.4	8.1	-20.8	-4.9
O=C(Nc1ccc(Cl)cc1)OC[C@@H]1CSCCS(=O)(=O)N1	x	x	x	x	-0.4
O=C(Nc1ccc(S(=O)(=O)N2CCCCC2)cc1)c1ccncc1	13.6	-1.2	15.6	-1.9	-1.5
CCCCNC(=O)CN(Cc1ccco1)S(=O)(=O)c1ccc(C(C)=O)cc1	x	-13.7	3.7	4.9	-5.8
O=S(=O)(NN1CCOCC1)c1cc(Cl)cc(Cl)c1O	-21.4	6.1	1.6	-5.8	-0.1
O=C(CN1CCOCC1)Nc1nc2ccc([N+](=O)[O-])cc2s1	-9.0	-12.8	61.9*	-40.4	-5.0
NC(=O)C(CC(=O)O)NC(=O)[C@@H]1CCOc2c(I)cc([N+](=O)[O-])cc2C(=O)N[C@@H](CCC(=O)O)C(=O)N[C@@H](CO)C(=O)N1 (stereo not given in full)	-6.0	-3.7	70.4*	2.3	x
COc1ccc(C)cc1NC(=O)C1CCN(S(=O)(=O)c2cccc3cccnc23)CC1	-7.5	-9.7	5.5	-23.8	4.5
O=C(COC(=O)c1ccc2c(c1Cl)C(=O)c1ccccc1C2=O)NC1CC1	-1.6	-20.7	60.8*	-24.4	-1.1
O=C(Nc1nccs1)c1ccc(COc2c(F)c(F)cc(F)c2F)o1	x	-8.2	8.0	-9.8	-3.1
Cc1ccccc1C(=O)N[C@H](C(=O)OCC(=O)NC1CC1)C(C)C	x	-5.3	9.2	-3.6	-0.9
COc1ccc(NC(=S)NC(NC(=O)c2cccc(C)c2)C(Cl)(Cl)Cl)c([N+](=O)[O-])c1 (stereo not given)	-10.1	-8.6	60.7	-13.1	-3.9
COc1ccccc1NC(=O)C1CCCCN1S(=O)(=O)c1ccc(F)cc1 (stereo not given)	2.3	-14.8	57.0*	4.4	-1.6
Cc1cc(C(=O)CSc2nnc(C3CC3)n2C2CC2)c(C)n1C(C)C	x	-25.9	5.7	-33.0	-4.4
O=[N+]([O-])c1ccc(S(=O)(=O)N2CCN(C3CCN(Cc4ccccc4)CC3)CC2)cc1	-0.3	-15.2	63.4*	-12.1	-7.0
O=C(CN1CCCC1c1cccs1)Nc1cccc(S(=O)(=O)N2CCCC2)c1 (stereo not given)	x	-13.4	31.6*	4.6	3.6
O=C1Nc2ccccc2/C1=N\N=C\c1ccc(O)c(O)c1	1.5	0.5	16.9	-8.3	5.7
